From ChEMBL document CHEMBL4819012, “Discovery of novel 2-aryl-3-sulfonamido-pyridines (HoAns) as microtubule polymerization inhibitors with potent antitumor activities” (Eur J Med Chem, 2021)
Active and inactive are the calls of the source. The rule behind the calls is not given here.

Legend:
PANC-1 [1] = assay: Induction of cell cycle arrest in human PANC-1 cells assessed as accumulation of cells in G1 phase at 1 uM measured after 24 hrs by PI staining based flow cytometry method (reference value: 31.35%); type: functional
SW-620 [2] = assay: Induction of cell cycle arrest in human SW-620 cells assessed as reduction in Cyclin B1 expression at 0.5 to 1 uM measured after 24 hrs by western blot assay; type: functional, cell-based; conditions: dose 0.5-1 µM
In short: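 RKO or SW620 cells (4×10^5–5×10^5 per well) exposed to 0.5 or 1 μM or DMSO for 24 h. Lysed in SDS loading buffer, boiled, run on 8–15% SDS-PAGE and moved to PVDF. Blocked in 5% milk, probed overnight at 4 °C with anti-Cdc2 or anti-cyclin B1 (1:1000), β-actin as reference. HRP secondary and ECL detection. Done at least three times.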

BT-474 = assay: Antiproliferative activity against human BT-474 cells assessed as cell viability measured after 72 hrs by MTS method; type: functional, cell-based; conditions: BT-474, 72 h
In short: (§1)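 Log-phase cells plated at 5×10^3–6×10^3 per well for 24 h, then given graded compound concentrations in fresh medium for 72 h, five replicate wells. Medium replaced with medium containing 10% MTS, 30 min or more at 37 °C in dark; OD 490 nm read. IC50 by nonlinear regression; mean ± SD of at least three experiments.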

SW-620 [3] = assay: Induction of apoptosis in human SW-620 cells assessed as increase in cleaved PARP levels at 0.5 to 1 uM measured after 24 hrs by western blot assay; type: functional, cell-based; conditions: dose 0.5-1 µM
In short: (§2)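 RKO or SW620 cells at 4×10^5–5×10^5 per well treated with 0.5 and 1 µM for 24 h; lysed in SDS loading buffer, boiled, SDS-PAGE, PVDF transfer; probed with anti-Bax or anti-cleaved PARP (1:1000) overnight at 4 °C, HRP secondary, ECL detection; β-actin control.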

SW-620 [4] = assay: Induction of apoptosis in human SW-620 cells assessed as necrotic cells at 1 uM measured after 24 hrs by PI/Annexin V staining based flow cytometry assay (reference value: 0.03%); type: functional
RKO [5] = assay: Induction of apoptosis in human RKO cells assessed as viable cells at 1 uM measured after 24 hrs by PI/Annexin V staining based flow cytometry assay (reference value: 96.6%); type: functional; conditions: read-out: Activity
RKO [6] = assay: Induction of apoptosis in human RKO cells assessed as increase in cleaved PARP levels at 0.5 to 1 uM measured after 24 hrs by western blot assay; type: functional, cell-based; conditions: dose 0.5-1 µM; in short: as §2
HUVEC = assay: Anti-vascular activity against human HUVEC cells assessed as wound closure at 1 uM measured after 24 hrs by wound closure assay (reference value: 71.8%); type: functional
SW-620 [7] = assay: Antiproliferative activity against human SW-620 cells assessed as cell viability measured after 72 hrs by MTS method; type: functional, cell-based; conditions: SW-620, 72 h; in short: as §1
SGC-7901 = assay: Antiproliferative activity against human SGC-7901 cells assessed as cell viability measured after 72 hrs by MTS method; type: functional, cell-based; conditions: SGC-7901, 72 h; in short: as §1
SW-620 [8] = assay: Induction of cell cycle arrest in human SW-620 cells assessed as accumulation of cells in S phase at 1 uM measured after 24 hrs by PI staining based flow cytometry method (reference value: 46.12%); type: functional
SW480 = assay: Antiproliferative activity against human SW480 cells assessed as cell viability measured after 72 hrs by MTS method; type: functional, cell-based; conditions: SW480, 72 h; in short: as §1
RKO [9] = assay: Induction of cell cycle arrest in human RKO cells assessed as accumulation of cells in G2 phase at 1 uM measured after 24 hrs by PI staining based flow cytometry method (reference value: 10.79%); type: functional
PANC-1 [10] = assay: Induction of cell cycle arrest in human PANC-1 cells assessed as accumulation of cells in G2 phase at 1 uM measured after 24 hrs by PI staining based flow cytometry method (reference value: 3.63%); type: functional
RKO [11] = assay: Induction of cell cycle arrest in human RKO cells assessed as accumulation of cells in S phase at 1 uM measured after 24 hrs by PI staining based flow cytometry method (reference value: 49.66%); type: functional
RKO [12] = assay: Induction of apoptosis in human RKO cells assessed as increase in Bax expression at 0.5 to 1 uM measured after 24 hrs by western blot assay; type: functional, cell-based; conditions: dose 0.5-1 µM; in short: as §2
SW-620 [13] = assay: Induction of apoptosis in human SW-620 cells assessed as increase in Bax expression at 0.5 to 1 uM measured after 24 hrs by western blot assay; type: functional, cell-based; conditions: dose 0.5-1 µM; in short: as §2
Sus scrofa = species on record: Sus scrofa; assay: Inhibition of pig tubulin polymerization at 10 uM measured every minute for 60 mins by microplate reader method
In short: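 Kit assay with porcine tubulin (>97% pure) at 4 mg/mL in PIPES 80 mM, MgCl2 2 mM, EGTA 0.5 mM, pH 6.9, with GTP. Compound at 10 μM final (from 100 μM working solution) preincubated 5 min at 37 °C in a prewarmed plate before cold tubulin mix is added. A340 read every minute for 60 min at 37 °C.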

SW-620 [14] = assay: Induction of apoptosis in human SW-620 cells assessed as increase in ROS levels at 0.5 uM measured after 24 hrs by DCFH-DA staining based flow cytometry method relative to control; type: functional
In short: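 Cells at 5×10^5 per well exposed to 0.25 or 0.5 µM for 24 h, then loaded with 5 µM DCFH-DA in serum-free medium 30 min at 37 °C; washed, harvested, read by flow cytometry (ex 488/em 525 nm). ROS given as ratio of treated to control; at least three experiments.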

Tubulin (Homo sapiens) = Tubulin (Homo sapiens) (UniProt P68371+Q9H4B7+P0DPH7+P68366+Q13509+Q71U36+P04350+Q3ZCM7+P07437+P68363+Q9BQE3+Q6PEY2+Q13885+Q9BVA1+Q9BUF5); assay: Inhibition of tubulin polymerization in human RKO cells assessed as fragmentation of microtubule at 1 uM measured 24 hrs by DAPI staining based immunoflourescence assay; type: cell-based
In short: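 RKO cells on coverslips (2.5×10^5 per well) incubated overnight, then treated for 24 h at 0.5 or 1 μM, DMSO, or 1 μM comparators. Fixed in cold methanol 10 min, permeabilized with 0.25% Triton X-100, blocked in 1% BSA at 4 °C overnight. Stained with anti-β-tubulin (1:100, 2 h RT) and Alexa Fluor 594 secondary (1:500, 1 h), nuclei with DAPI; imaged by fluorescence microscopy.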

RKO [15] = assay: Induction of cell cycle arrest in human RKO cells assessed as accumulation of cells in G1 phase at 1 uM measured after 24 hrs by PI staining based flow cytometry method (reference value: 39.54%); type: functional
RKO [16] = assay: Induction of apoptosis in human RKO cells assessed as late apoptotic cells at 1 uM measured after 24 hrs by PI/Annexin V staining based flow cytometry assay (reference value: 0.81%); type: functional
SW-620 [17] = assay: Induction of apoptosis in human SW-620 cells assessed as viable cells at 1 uM measured after 24 hrs by PI/Annexin V staining based flow cytometry assay (reference value: 93.89%); type: functional; conditions: read-out: Activity

IC50 (BT-474) | IC50 (SW-620 [7]) | IC50 (SGC-7901) | IC50 (SW480) | inhibition (Sus scrofa) | inhibition (Tubulin (Homo sapiens)) | Compound | Activity (PANC-1 [1]) | Activity (SW-620 [2]) | Activity (SW-620 [3]) | Activity (SW-620 [4]) | viability at 1 µM (RKO [5]) | Activity (RKO [6]) | Activity (HUVEC) | Activity (SW-620 [8]) | Activity (RKO [9]) | Activity (PANC-1 [10]) | Activity (RKO [11]) | Activity (RKO [12]) | Activity (SW-620 [13]) | fold change (FC) (SW-620 [14]) | further results
8390 nM | 2790 nM | 738 nM | 3420 nM | Active | Active | COc1ccc(S(=O)(=O)Nc2cccnc2Nc2ccc(O)cc2)cc1 [ABT-751] | 31.44% | Active | Active | 0.07% | 88.4% | Active | 18% | 44.45% | 52.8% | 64.83% | 46.23% | Active | Active | 1.8 | Activity (RKO [15]): 0.98%; Activity (RKO [16]): 1.31%; viability at 1 µM (SW-620 [17]): 85.6%
1190 nM | 673 nM | 617 nM | 338 nM | Active | Active | COc1ccc(S(=O)(=O)Nc2cccnc2-c2ccc(C#N)c(F)c2)cc1 | 2.04% | Active | Active | 0.09% | 61% | Active | 20.1% | 15.67% | 47.76% | 28.01% | 43.49% | Active | Active | 1.5 | Activity (RKO [15]): 8.75%; Activity (RKO [16]): 1.52%; viability at 1 µM (SW-620 [17]): 87.3%
